ChEMBL document CHEMBL4765243, “Discovery of Novel Bromophenol-Thiosemicarbazone Hybrids as Potent Selective Inhibitors of Poly(ADP-ribose) Polymerase-1 (PARP-1) for Use in Cancer” (J Med Chem, 2019)
Activity calls are given as the source filed them. The rule behind the calls is not given here.

How the values were obtained:
[1] = MRT in Sprague-Dawley rat at 10 mg/kg, po by LC/MS/MS analysis; assay type: ADME, organism-based; details: in vivo
Summary of the method: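 Male Sprague-Dawley rats, 4 per group, dosed once orally at 10 mg/kg or intravenously at 2 mg/kg. Blood taken from the saphenous vein for plasma. Drug levels measured by LC-MS-MS, with parameters derived by noncompartmental analysis.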

[2] = biological target: Poly [ADP-ribose] polymerase 1 (Homo sapiens, UniProt P09874); experiment: Inhibition of PARP-1 in human SKOV3 cells assessed as decrease in MCM6 protein expression level at 2.5 to 10 uM incubated for 48 hrs by western blot analysis; assay type: cell-based; details: SK-OV-3, dose 2.5-10 µM
Sequence of Poly [ADP-ribose] polymerase 1 (P09874 whole entry): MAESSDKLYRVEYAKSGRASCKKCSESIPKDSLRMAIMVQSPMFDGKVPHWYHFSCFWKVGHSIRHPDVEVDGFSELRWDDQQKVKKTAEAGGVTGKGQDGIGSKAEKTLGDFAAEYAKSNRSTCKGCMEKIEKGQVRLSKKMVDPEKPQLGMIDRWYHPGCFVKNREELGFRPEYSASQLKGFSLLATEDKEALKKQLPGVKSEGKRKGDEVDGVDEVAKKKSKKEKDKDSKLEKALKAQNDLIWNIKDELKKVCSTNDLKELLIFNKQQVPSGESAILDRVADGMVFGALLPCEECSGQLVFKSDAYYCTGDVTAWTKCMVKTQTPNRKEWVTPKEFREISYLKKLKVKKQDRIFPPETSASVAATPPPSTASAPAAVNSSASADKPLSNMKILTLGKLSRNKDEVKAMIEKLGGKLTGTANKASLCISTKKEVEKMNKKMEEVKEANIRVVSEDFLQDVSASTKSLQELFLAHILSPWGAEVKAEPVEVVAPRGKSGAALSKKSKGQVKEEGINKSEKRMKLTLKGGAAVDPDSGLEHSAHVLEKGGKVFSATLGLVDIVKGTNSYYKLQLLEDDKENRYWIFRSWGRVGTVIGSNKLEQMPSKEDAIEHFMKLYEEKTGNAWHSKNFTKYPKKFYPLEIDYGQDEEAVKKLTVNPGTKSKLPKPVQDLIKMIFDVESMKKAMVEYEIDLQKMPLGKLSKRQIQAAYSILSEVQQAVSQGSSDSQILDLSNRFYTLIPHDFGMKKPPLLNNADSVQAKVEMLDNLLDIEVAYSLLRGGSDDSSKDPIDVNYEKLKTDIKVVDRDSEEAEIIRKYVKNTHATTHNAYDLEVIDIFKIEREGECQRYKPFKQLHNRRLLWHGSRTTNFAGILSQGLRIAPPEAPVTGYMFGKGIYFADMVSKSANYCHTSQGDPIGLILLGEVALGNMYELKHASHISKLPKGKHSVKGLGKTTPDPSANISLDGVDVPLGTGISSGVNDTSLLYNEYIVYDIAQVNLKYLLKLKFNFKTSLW
Summary of the method: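 SK-OV-3 cells were grown in McCOY's 5A, seeded in 6-well plates and treated for 48 h. Lysate proteins were separated by 8-15 % SDS-PAGE and transferred to PVDF membranes. Membranes were blocked in 5 % nonfat milk, probed with primary antibody overnight at 4 °C and with HRP secondary antibody for 1 h at room temperature, then detected by enhanced chemiluminescence. Images are representative of 3 independent experiments.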

SK-OV-3 [3] = experiment: Induction of autophagy in human SKOV3 cells assessed as increase in Atg-14 protein level at 10 uM incubated for 48 hrs by western blot analysis; assay type: functional, cell-based
Summary of the method: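 SK-OV-3 cells seeded in 6-well plates, treated 48 h. Protein lysates separated on 8-15 % SDS-PAGE and transferred to PVDF. Membranes blocked in 5 % nonfat milk, probed with primary antibody overnight at 4 °C, then secondary antibody 1 h at room temperature. Bands detected by enhanced chemiluminescence.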

SK-OV-3 [4] = experiment: Induction of autophagy in human SKOV3 cells transfected with GFP-LC3 assessed as increase in LC3 dot accumulation at 10 uM incubated for 48 hrs by TEM analysis; assay type: functional, cell-based; details: in the assay text read “fluorescence microscopy” for “TEM analysis”
Summary of the method: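 SK-OV-3 cells on glass coverslips infected with Ad-mCherry-GFP-LC3B for 24 h. Cells then treated at 10 µM for 48 h, fixed in 4% paraformaldehyde and examined by fluorescence microscopy.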

Q: Which MRT [1] does the source give for `COc1cc(/C=N/NC(N)=S)c(Br)c(Br)c1OC` here?
A: Its MRT is 3.76 h.

Q: What about the inhibition [2] of the same molecule?
A: The inhibition was “Active”.

Q: What about the Activity (SK-OV-3 [3]) of the same molecule?
A: Its Activity is “Active”.

Q: What about the Activity (SK-OV-3 [4]) of the same molecule?
A: The Activity was “Active”.
